Experimental data taken from ChEMBL document CHEMBL3351949, “Substituted dithiazole piperazine benzamides as novel amyloid beta peptide reducing agents” (Bioorg Med Chem Lett, 2014).
Active and inactive are the calls of the source. The rule behind the calls is not given here.

Tests used:
[1] = molecular target: Amyloid-beta precursor protein (Homo sapiens) (UniProt P05067); experiment: Reduction in wild type APP751 (unknown origin) expressed in CHO cells at 1 uM after 48 hrs by immunoblotting method; assay type: cell-based
Procedure, shortened: (§1)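 CHO cells stably expressing APP751wt (7WD10) treated 48 h, duplicate wells, DMSO as control. Conditioned medium centrifuged and immunoprecipitated overnight with Ab9 (Aβ 1–16). Aβ detected by SDS-PAGE immunoblot with 6E10/82E1 and ECL, signals quantified by densitometry. Dose-response n=4; ANOVA with Dunnett's post-hoc test.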

N2a = experiment: Reduction in […] APP695 Sweden mutant (unknown origin) expressed in N2a cells by immunoblotting method; assay type: cell-based; settings: Homo sapiens
Procedure, shortened: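 Neuro-2a cells stably expressing APP695swe treated at 1.0 μM. Aβ immunoprecipitated from conditioned medium with Ab9 antibody (Aβ 1–16) and detected by immunoblot with 6E10/82E1 mixture.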

[2] = molecular target: Amyloid-beta precursor protein (Homo sapiens) (UniProt P05067); experiment: Reduction in wild type APP751 (unknown origin) expressed in CHO cells at 500 nM after 48 hrs by immunoblotting method relative to untreated control; assay type: cell-based; procedure, shortened: as §1
[3] = molecular target: Amyloid-beta precursor protein (Homo sapiens) (UniProt P05067); experiment: Reduction in wild type APP751 (unknown origin) expressed in CHO cells at 1 uM after 48 hrs by immunoblotting method relative to untreated control; assay type: cell-based; procedure, shortened: as §1
[4] = molecular target: Amyloid-beta precursor protein (Homo sapiens) (UniProt P05067); experiment: Reduction in wild type APP751 (unknown origin) expressed in CHO cells at 10 uM after 48 hrs by immunoblotting method relative to untreated control; assay type: cell-based; procedure, shortened: as §1
[5] = molecular target: Amyloid-beta precursor protein (Homo sapiens) (UniProt P05067); experiment: Reduction in wild type APP751 (unknown origin) expressed in CHO cells at 50 nM after 48 hrs by immunoblotting method relative to untreated control; assay type: cell-based; procedure, shortened: as §1
[6] = molecular target: Amyloid-beta precursor protein (Homo sapiens) (UniProt P05067); experiment: Reduction in wild type APP751 (unknown origin) expressed in CHO cells at 100 nM after 48 hrs by immunoblotting method relative to untreated control; assay type: cell-based; procedure, shortened: as §1
[7] = molecular target: Amyloid-beta precursor protein (Homo sapiens) (UniProt P05067); experiment: Reduction in wild type APP751 (unknown origin) expressed in CHO cells assessed as increase in c-terminal fragments at 50 nM to 10 uM after 48 hrs by immunoblotting method relative to untreated control; assay type: cell-based
Procedure, shortened: (§2)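 7WD10 CHO cells (APP751wt) treated 48 h versus DMSO controls. Cells lysed in buffer with protease inhibitors. Full-length APP and C-terminal fragments detected with CT15 antibody by SDS-PAGE immunoblot and ECL, quantified by densitometry. n=4; ANOVA with Dunnett's test.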

[8] = molecular target: Amyloid-beta precursor protein (Homo sapiens) (UniProt P05067); experiment: Reduction in wild type APP751 (unknown origin) expressed in CHO cells assessed as increase in secreted APPalpha at 50 nM to 10 uM after 48 hrs by immunoblotting method relative to untreated control; assay type: cell-based
Procedure, shortened: (§3)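 48 h treatment of APP751wt-expressing CHO (7WD10) cells, DMSO control. Conditioned medium immunoblotted for sAPPα (6E10), sAPPβ (anti-sAPPβ-wt rabbit IgG) and total sAPP (63G). Detection by ECL, densitometric quantification.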

[9] = molecular target: Amyloid-beta precursor protein (Homo sapiens) (UniProt P05067); experiment: Reduction in wild type APP751 (unknown origin) expressed in CHO cells assessed as increase in secreted APPbeta at 50 nM to 10 uM after 48 hrs by immunoblotting method relative to untreated control; assay type: cell-based; procedure, shortened: as §3
[10] = molecular target: Amyloid-beta precursor protein (Homo sapiens) (UniProt P05067); experiment: Reduction in wild type APP751 (unknown origin) expressed in CHO cells assessed as increase in secreted APPalpha at 50 nM to 10 uM after 48 hrs by immunoblotting method; assay type: cell-based; set-up: scale not given: the % may be the effect or the level left; procedure, shortened: as §3
[11] = molecular target: Amyloid-beta precursor protein (Homo sapiens) (UniProt P05067); experiment: Reduction in wild type APP751 (unknown origin) expressed in CHO cells assessed as increase in full length APP level at 50 nM to 10 uM after 48 hrs by immunoblotting method; assay type: cell-based; procedure, shortened: as §2
[12] = molecular target: Amyloid-beta precursor protein (Homo sapiens) (UniProt P05067); experiment: Reduction in wild type APP751 (unknown origin) expressed in CHO cells assessed as increase in alpha c-terminal fragments at 50 nM to 10 uM after 48 hrs by immunoblotting method relative to untreated control; assay type: cell-based; procedure, shortened: as §2
[13] = molecular target: Amyloid-beta precursor protein (Homo sapiens) (UniProt P05067); experiment: Reduction in wild type APP751 (unknown origin) expressed in CHO cells assessed as increase in alpha c-terminal fragments at 50 nM to 10 uM after 48 hrs by immunoblotting method; assay type: cell-based; set-up: scale not given: the % may be the effect or the level left; procedure, shortened: as §2
[14] = molecular target: Amyloid-beta precursor protein (Homo sapiens) (UniProt P05067); experiment: Reduction in wild type APP751 (unknown origin) expressed in CHO cells assessed as increase in beta c-terminal fragments at 50 nM to 10 uM after 48 hrs by immunoblotting method; assay type: cell-based; procedure, shortened: as §2
CHO [15] = experiment: Toxicity against CHO cells assessed as induction of cell death up to 1 uM by LDH release assay; assay type: cell-based, Cricetulus griseus; settings: chinese hamster
Procedure, shortened: (§4)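 Cytotoxicity in CHO cells measured by lactate dehydrogenase release and by MTT reduction. n=4 per group; ANOVA followed by Dunnett's post-hoc test.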

CHO [16] = experiment: Toxicity against CHO cells assessed as induction of cell death up to 1 uM by MTT assay; assay type: cell-based, Cricetulus griseus; settings: chinese hamster; procedure, shortened: as §4
CHO [17] = experiment: Toxicity against CHO cells assessed as induction of cell death at 10 uM by LDH release assay; assay type: cell-based, Cricetulus griseus; settings: chinese hamster; procedure, shortened: as §4
CHO [18] = experiment: Toxicity against CHO cells assessed as induction of cell death at 10 uM by MTT assay; assay type: cell-based, Cricetulus griseus; settings: chinese hamster; procedure, shortened: as §4
Mus musculus = experiment: Reduction in amyloid plaque numbers in APP/PS1 double transgenic APdeltaE9 mouse 0.5 mg/kg, ip dosed daily for 60 days starting from 4 to 6 months of age; assay type: functional; settings: 1440 h, route intraperitoneal
Procedure, shortened: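 APP/PS1 double transgenic (APΔE9) mice dosed i.p. daily, 0.5 mg/kg body wt., from 4- to 6-months of age for 60 days. Amyloid plaque numbers counted in brain sections (cortex and hippocampus) versus vehicle-treated mice.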

[19] = Drug level in brain of APP/PS1 double transgenic APdeltaE9 mouse 4 mg/kg, iv measured after 10 mins; assay type: ADME, organism-based; set-up: dose 4 mg/kg, route intravenous; settings: read-out: Drug uptake
Procedure, shortened: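 Mice given 4 mg/kg by intravenous injection; compound level measured in brain over time after dosing (about 10–20 min window).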

[20] = Half life in brain of APP/PS1 double transgenic APdeltaE9 mouse 4 mg/kg, iv; assay type: ADME, organism-based; set-up: dose 4 mg/kg, route intravenous

Chain of Amyloid-beta precursor protein (Homo sapiens) (P05067 whole entry, the tested form may be a part): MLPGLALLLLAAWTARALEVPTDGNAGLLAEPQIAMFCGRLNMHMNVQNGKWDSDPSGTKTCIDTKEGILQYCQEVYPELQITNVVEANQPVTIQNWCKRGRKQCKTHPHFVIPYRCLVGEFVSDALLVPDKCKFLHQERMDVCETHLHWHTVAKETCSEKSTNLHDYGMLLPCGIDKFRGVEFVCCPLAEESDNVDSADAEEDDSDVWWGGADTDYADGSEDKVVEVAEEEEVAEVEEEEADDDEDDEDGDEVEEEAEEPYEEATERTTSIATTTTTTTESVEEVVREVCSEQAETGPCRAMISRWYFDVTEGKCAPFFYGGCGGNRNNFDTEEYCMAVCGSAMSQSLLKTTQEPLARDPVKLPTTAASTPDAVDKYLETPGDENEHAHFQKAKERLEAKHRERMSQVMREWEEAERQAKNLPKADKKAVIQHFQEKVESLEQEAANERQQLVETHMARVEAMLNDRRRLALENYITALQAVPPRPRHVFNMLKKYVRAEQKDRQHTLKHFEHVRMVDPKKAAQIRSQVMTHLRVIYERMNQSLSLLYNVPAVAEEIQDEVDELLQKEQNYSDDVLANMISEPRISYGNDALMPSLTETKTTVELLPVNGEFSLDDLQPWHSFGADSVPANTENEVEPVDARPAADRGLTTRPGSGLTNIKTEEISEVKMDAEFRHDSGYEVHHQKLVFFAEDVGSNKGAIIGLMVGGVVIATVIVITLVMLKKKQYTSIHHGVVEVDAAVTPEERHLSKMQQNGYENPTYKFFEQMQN

inhibition [1]: Active | inhibition [2]: 31% | inhibition [3]: 54% | inhibition [4]: 63% | inhibition [5]: 21% | inhibition [6]: 20% | inhibition [7]: Dose-dependent effect | inhibition [8]: Dose-dependent effect | inhibition [9]: inactive | Activity [10]: 40% | inhibition [11]: Dose-dependent effect | inhibition [12]: Dose-dependent effect | Activity [13]: 80% | inhibition [14]: inactive | concentration at 10 min [19]: 0.04 µg/mL | half-life [20]: 6.7 min
Compound: NC(=O)c1ccc(N2CCN(c3nc(-c4cccc(O)c4)cs3)CC2)c(Nc2nc(-c3cccc(O)c3)cs2)c1
inhibition (N2a): Active | Activity (CHO [15]): Non-toxic | Activity (CHO [16]): Non-toxic | Activity (CHO [17]): Toxic | Activity (CHO [18]): Toxic | inhibition in vivo at 0.5 mg/kg (Mus musculus): 39%
